Test results as given in ChEMBL document CHEMBL4130352, “Ciprofloxacin-nitroxide hybrids with potential for biofilm control” (Eur J Med Chem, 2017).
In brackets after ≈: the same amount, converted by molar mass. Activity calls are given as the source filed them. No cut-off for these calls is given here.

What was measured:
Pseudomonas aeruginosa [1] = test: Antibiofilm activity against Pseudomonas aeruginosa PA14 assessed as total live biofilm biomass eradication at 20 uM preincubated for 24 hrs measured after 2 hrs by SYTO/propidium iodide double-staining-based confocal laser scanning microscopic analysis relative to control; type: functional
Pseudomonas aeruginosa [2] = test: Antibiofilm activity against Pseudomonas aeruginosa PA14 assessed as removal of biomass at 20 uM preincubated for 24 hrs measured after 2 hrs by SYTO/propidium iodide double-staining-based confocal laser scanning microscopic analysis relative to control; type: functional
Pseudomonas aeruginosa [3] = test: Effect on Pseudomonas aeruginosa PA14 assessed as dead cells at 20 uM preincubated for 24 hrs measured after 2 hrs (reference value: 4%); type: organism-based
Pseudomonas aeruginosa [4] = test: Inhibition of planktonic growth of Pseudomonas aeruginosa PA14 after 24 hrs by broth microdilution method; type: organism-based; conditions: in vitro
Method in brief: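 Broth microdilution in polypropylene microtiter plates. Compounds added as DMSO solutions, inoculum 5×10^5 CFU/mL final, incubated 37 °C for 24 h. MIC taken as the lowest concentration with no visible growth.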

HEK293 = test: Cytotoxicity against HEK293 cells assessed as reduction in cell viability at 5 to 40 uM after 24 hrs by LDH release assay; type: cell-based; conditions: human, hek293, 24 h
Method in brief: (§1)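 HEK 293 and RD cells were grown in DMEM with 10% FBS at 37°C, 5% CO2, and seeded the day before at 50,000 (HEK 293) or 20,000 (RD) cells per well. Compounds (5 mM DMSO stock) were added at 5–40 μM for 24 h, with 0.8% DMSO in all wells. LDH release was normalised to untreated cells and 3 h lysis-buffer controls. Run in triplicate.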

Pseudomonas aeruginosa [5] = test: Antibiofilm activity against Pseudomonas aeruginosa PA14 assessed as dispersion of bacteria from biofilms at 20 uM after 18.5 hrs relative to control; type: functional
Method in brief: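 PA14 biofilms pre-grown 2 days at 37°C in flow cells, then treated with 20 μM compound. Dispersed cells collected from chamber effluent at set times, plated on Pseudomonas Isolation Agar at 37°C, counted next day as CFU/mL. Fold change in viable dispersed cells calculated against untreated PA14 biofilms.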

RD = test: Cytotoxicity against human RD cells assessed as reduction in cell viability at 5 to 40 uM after 24 hrs by LDH release assay; type: cell-based; method in brief: as §1
Pseudomonas aeruginosa [6] = test: Inhibition of planktonic growth of Pseudomonas aeruginosa PA14 assessed as reduction of colony forming units after 24 hrs; type: organism-based
Method in brief: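 Overnight PA14 cultures were diluted 1:100 with or without compound (0–160 μM) and incubated 24 h. Samples were then 10-fold serially diluted and plated on LB agar, grown overnight at 37°C, and CFU were counted.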

Pseudomonas aeruginosa [7] = test: Antibiofilm activity against Pseudomonas aeruginosa PA14 assessed as dispersion of bacteria from biofilms at 20 uM after 2 to 3 hrs; type: functional, organism-based
Method in brief: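 PA14 biofilms grown 2 days in flow cells at 37°C, then exposed to 20 μM compound. Dispersed cells were collected from chamber effluent at set times, plated on Pseudomonas Isolation Agar and incubated at 37°C. CFU/mL was counted the next day, and fold-change in dispersed viable cells was calculated against untreated PA14 effluent.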

Pseudomonas aeruginosa [8] = test: Antibiofilm activity against Pseudomonas aeruginosa PA14 assessed as removal of mature biofilm at 40 uM preincubated for 24 hrs measured after 2 hrs by SYTO/propidium iodide double-staining-based confocal laser scanning microscopic analysis relative to control; type: functional

`CC1(C)CC(C(=O)N2CCN(c3cc4c(cc3F)c(=O)c(C(=O)O)cn4C3CC3)CC2)C(C)(C)N1[O]` (stereo not drawn) was tested, and the Activity (Pseudomonas aeruginosa [1]) was 67%, the Activity (Pseudomonas aeruginosa [2]) was 67% and the Activity (Pseudomonas aeruginosa [3]) was 0%. It also gave an MIC (Pseudomonas aeruginosa [4]) of 160 µM (≈ 79.9 µg/mL).

`O=C(O)c1cn(C2CC2)c2cc(N3CCNCC3)c(F)cc2c1=O` [CIPROFLOXACIN] showed an MIC (Pseudomonas aeruginosa [4]) of 0.5 µM (≈ 0.166 µg/mL).

`CON1C(C)(C)CC(C(=O)N2CCN(c3cc4c(cc3F)c(=O)c(C(=O)O)cn4C3CC3)CC2)CC1(C)C` was tested, and the Activity (Pseudomonas aeruginosa [1]) was 30%, the Activity (Pseudomonas aeruginosa [2]) was 17% and the Activity (HEK293) was “Non-Toxic”. The Activity (Pseudomonas aeruginosa [3]) was 16%, the “fold change (FC)” value (Pseudomonas aeruginosa [5]) was 0 and the Activity (RD) was “Non-Toxic”. For the same molecule, the MIC (Pseudomonas aeruginosa [4]) was greater than 303 µM.

Molecule `CON1C(C)(C)c2ccc(C(=O)N3CCN(c4cc5c(cc4F)c(=O)c(C(=O)O)cn5C4CC4)CC3)cc2C1(C)C` has an Activity (Pseudomonas aeruginosa [1]) of 54%, an MIC (Pseudomonas aeruginosa [6]) greater than 160 µM and an Activity (Pseudomonas aeruginosa [2]) of 53%. The Activity (HEK293) was “Non-Toxic”, the Activity (Pseudomonas aeruginosa [3]) was 2% and the Activity (RD) was “Non-Toxic”. It also gave an MIC (Pseudomonas aeruginosa [4]) greater than 284 µM.

Molecule `CON1C(C)(C)CC(C(=O)N2CCN(c3cc4c(cc3F)c(=O)c(C(=O)O)cn4C3CC3)CC2)C1(C)C` (stereo not drawn) has an Activity (Pseudomonas aeruginosa [1]) of 31%, an Activity (Pseudomonas aeruginosa [2]) of 24% and an Activity (Pseudomonas aeruginosa [3]) of 9%. For the same molecule, the MIC (Pseudomonas aeruginosa [4]) was 311 µM (≈ 160 µg/mL).

For `CC1(C)CC(C(=O)N2CCN(c3cc4c(cc3F)c(=O)c(C(=O)O)cn4C3CC3)CC2)CC(C)(C)N1[O]`, the Activity (Pseudomonas aeruginosa [7]) was “Active”, the Activity (Pseudomonas aeruginosa [1]) was 41% and the Activity (Pseudomonas aeruginosa [2]) was 37%. The Activity (HEK293) was “Non-Toxic”, the Activity (Pseudomonas aeruginosa [3]) was 6% and the Activity (RD) was “Non-Toxic”. It also gave an MIC (Pseudomonas aeruginosa [4]) of 312 µM (≈ 160 µg/mL).

In the case of `CC1(C)CC(N2CCN(c3cc4c(cc3F)c(=O)c(C(=O)O)cn4C3CC3)CC2)CC(C)(C)N1[O]`, the Activity (Pseudomonas aeruginosa [1]) is reported as 80%, the Activity (Pseudomonas aeruginosa [3]) is reported as 50% and the Activity (Pseudomonas aeruginosa [8]) is reported as “<=95%”.
